Data set [1] is described as follows: Clearance in rat. In kind it is ADME, organism-based. Conditions: in vivo. Put shortly:
(§1)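 Rats were given the compound both orally and intravenously. Oral and IV AUC are each normalized to dose (µg h/ml per mg/kg). The same rat study also reports oral bioavailability (%F), half-life (h), Cmax (µg/mL), clearance (mL/min/kg) and terminal volume Vz (mL/kg).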

The test system of data set [2] is Rattus norvegicus. The data set is described as follows: AUC/dose(mg/kg) in iv dosed rat. Conditions: in vivo. In kind it is ADME, organism-based, Plasma. An outline of the steps:
as §1

Data set [3] in a line: Volume of distribution in rat. Type of data set: ADME, organism-based. Conditions: in vivo, read-out: Vdss. Put shortly: as §1
Data set [4] has as its system Rattus norvegicus. Nature of the data set: AUC/dose(mg/kg) in orally dosed rat. Type of data set: ADME, organism-based, Plasma. Conditions: in vivo, po. An outline of the steps:
as §1

In another data set the target is Integrin alpha-V/beta-3 (Homo sapiens, UniProt P05106+P06756). Nature of the data set: Inhibition of Integrin alphaV Beta3 receptor by solid-phase receptor binding assay. Type of data set: protein-complex assay.
Data set [5] in a line: Bioavailability in rat. Type of data set: ADME, organism-based. Conditions: in vivo. An outline of the steps: as §1
Data set [6] is described as follows: Cmax in rat. In kind it is ADME, organism-based. Conditions: in vivo. Put shortly:
as §1

The next data set has as its target Integrin alpha-V/beta-6 (Homo sapiens, UniProt P06756+P18564). The data set is described as follows: Inhibition of Integrin alphaV Beta6 receptor in HT29 cells by solid-phase receptor binding assay. In kind it is cell-based, HT-29.
Data set [7] is described as follows: Half life in rat. Type of data set: ADME, organism-based. Conditions: in vivo. Put shortly:
as §1

The target in data set [8] is Integrin alpha-IIb/beta-3 (Homo sapiens, UniProt P05106+P08514). Nature of the data set: Inhibition of Integrin alphaIIb Beta3 receptor by solid-phase receptor binding assay. Type of data set: protein-complex assay.
The nature of data set [9]: Half life in dog. In kind it is ADME, organism-based, Canis lupus familiaris. Conditions: in vivo.
Data set [10] is described as follows: Bioavailability in cynomonkey. Type of data set: ADME, organism-based, Macaca fascicularis. Conditions: cynomolgus monkey, in vivo.
Data set [11] in a line: Bioavailability in dog. Conditions: in vivo. Type of data set: ADME, organism-based, Canis lupus familiaris.
Data set [12] is described as follows: Half life in cynomonkey. In kind it is ADME, organism-based, Macaca fascicularis. Conditions: cynomolgus monkey, in vivo.

The structures appear in SMILES notation. Bounds are passed on as bounds.

Sequence of Integrin alpha-V/beta-6 (P06756 31-889 limits assumed): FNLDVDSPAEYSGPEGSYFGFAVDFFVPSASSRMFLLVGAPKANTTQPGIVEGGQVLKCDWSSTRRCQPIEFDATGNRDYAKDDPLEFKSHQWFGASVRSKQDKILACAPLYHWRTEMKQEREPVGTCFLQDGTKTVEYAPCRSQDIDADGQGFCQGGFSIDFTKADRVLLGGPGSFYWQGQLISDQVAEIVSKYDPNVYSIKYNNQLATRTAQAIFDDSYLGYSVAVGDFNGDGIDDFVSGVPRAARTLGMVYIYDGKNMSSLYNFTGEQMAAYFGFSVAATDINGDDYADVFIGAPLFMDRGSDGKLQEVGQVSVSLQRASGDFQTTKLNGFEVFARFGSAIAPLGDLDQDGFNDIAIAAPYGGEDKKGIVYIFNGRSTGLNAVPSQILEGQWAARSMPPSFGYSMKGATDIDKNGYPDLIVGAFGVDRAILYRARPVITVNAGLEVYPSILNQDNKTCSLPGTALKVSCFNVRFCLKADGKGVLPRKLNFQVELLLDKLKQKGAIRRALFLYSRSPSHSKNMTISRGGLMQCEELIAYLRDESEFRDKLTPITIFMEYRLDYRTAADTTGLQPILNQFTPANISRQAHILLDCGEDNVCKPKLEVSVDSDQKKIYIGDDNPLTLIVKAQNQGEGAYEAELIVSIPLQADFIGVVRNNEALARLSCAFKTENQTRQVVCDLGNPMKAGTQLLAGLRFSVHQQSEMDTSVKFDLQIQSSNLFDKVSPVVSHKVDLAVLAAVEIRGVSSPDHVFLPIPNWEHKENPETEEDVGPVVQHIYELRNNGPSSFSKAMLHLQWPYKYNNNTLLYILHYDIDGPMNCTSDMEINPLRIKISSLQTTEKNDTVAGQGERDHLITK
Sequence of Integrin alpha-V/beta-6 (P06756 891-1048 limits assumed): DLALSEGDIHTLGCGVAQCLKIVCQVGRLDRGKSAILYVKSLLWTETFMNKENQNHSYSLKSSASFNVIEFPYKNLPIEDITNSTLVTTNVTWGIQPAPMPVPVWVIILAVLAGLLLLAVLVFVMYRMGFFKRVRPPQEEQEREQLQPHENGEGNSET
Sequence of Integrin alpha-V/beta-6 (P18564 22-788 limits assumed): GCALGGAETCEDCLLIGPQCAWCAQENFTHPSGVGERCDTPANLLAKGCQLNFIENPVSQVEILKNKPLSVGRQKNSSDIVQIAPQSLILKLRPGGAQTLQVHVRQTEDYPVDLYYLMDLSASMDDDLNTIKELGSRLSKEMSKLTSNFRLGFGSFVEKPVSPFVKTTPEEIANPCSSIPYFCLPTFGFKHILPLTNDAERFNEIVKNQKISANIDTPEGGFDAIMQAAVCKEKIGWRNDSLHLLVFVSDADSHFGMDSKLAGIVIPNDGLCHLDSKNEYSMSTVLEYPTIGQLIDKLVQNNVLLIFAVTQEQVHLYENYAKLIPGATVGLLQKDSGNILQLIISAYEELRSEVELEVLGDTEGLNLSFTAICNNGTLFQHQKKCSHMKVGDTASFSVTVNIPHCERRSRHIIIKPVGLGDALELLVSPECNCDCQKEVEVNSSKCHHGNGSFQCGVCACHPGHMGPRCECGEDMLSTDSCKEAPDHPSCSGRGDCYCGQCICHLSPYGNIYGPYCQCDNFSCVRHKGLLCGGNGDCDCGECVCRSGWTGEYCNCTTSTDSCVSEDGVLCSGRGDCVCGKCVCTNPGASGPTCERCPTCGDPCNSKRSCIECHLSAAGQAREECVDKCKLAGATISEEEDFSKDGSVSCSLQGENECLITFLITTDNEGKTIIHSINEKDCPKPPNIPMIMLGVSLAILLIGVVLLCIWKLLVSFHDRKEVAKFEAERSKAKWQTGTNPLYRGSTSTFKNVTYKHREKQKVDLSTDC
Sequence of Integrin alpha-V/beta-3 (P05106 27-788 limits assumed): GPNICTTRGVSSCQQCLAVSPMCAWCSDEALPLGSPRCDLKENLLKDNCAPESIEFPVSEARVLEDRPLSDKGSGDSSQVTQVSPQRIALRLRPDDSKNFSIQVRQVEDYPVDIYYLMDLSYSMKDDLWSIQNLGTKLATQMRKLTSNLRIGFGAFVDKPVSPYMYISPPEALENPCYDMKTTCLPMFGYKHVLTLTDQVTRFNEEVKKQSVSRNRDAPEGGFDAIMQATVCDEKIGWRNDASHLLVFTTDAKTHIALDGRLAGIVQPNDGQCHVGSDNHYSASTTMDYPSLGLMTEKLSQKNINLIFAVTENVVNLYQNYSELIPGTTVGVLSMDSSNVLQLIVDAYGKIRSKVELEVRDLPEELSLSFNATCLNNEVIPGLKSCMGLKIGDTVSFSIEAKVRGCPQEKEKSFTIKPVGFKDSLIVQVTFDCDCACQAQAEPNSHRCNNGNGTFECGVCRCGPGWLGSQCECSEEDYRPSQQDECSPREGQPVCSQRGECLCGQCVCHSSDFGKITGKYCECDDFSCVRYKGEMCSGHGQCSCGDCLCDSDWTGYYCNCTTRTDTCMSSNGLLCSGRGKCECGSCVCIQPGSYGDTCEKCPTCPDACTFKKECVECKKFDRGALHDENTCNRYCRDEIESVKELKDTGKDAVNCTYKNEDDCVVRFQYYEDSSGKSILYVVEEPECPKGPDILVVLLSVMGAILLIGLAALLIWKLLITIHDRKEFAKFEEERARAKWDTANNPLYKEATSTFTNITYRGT
Sequence of Integrin alpha-V/beta-3 (P06756 31-889 limits assumed): as the sequence (P06756 31-889 limits assumed) above
Sequence of Integrin alpha-V/beta-3 (P06756 891-1048 limits assumed): as the sequence (P06756 891-1048 limits assumed) above
Sequence of Integrin alpha-IIb/beta-3 (P05106 27-788 limits assumed): as the sequence (P05106 27-788 limits assumed) above
Sequence of Integrin alpha-IIb/beta-3 (P08514 32-887 limits assumed): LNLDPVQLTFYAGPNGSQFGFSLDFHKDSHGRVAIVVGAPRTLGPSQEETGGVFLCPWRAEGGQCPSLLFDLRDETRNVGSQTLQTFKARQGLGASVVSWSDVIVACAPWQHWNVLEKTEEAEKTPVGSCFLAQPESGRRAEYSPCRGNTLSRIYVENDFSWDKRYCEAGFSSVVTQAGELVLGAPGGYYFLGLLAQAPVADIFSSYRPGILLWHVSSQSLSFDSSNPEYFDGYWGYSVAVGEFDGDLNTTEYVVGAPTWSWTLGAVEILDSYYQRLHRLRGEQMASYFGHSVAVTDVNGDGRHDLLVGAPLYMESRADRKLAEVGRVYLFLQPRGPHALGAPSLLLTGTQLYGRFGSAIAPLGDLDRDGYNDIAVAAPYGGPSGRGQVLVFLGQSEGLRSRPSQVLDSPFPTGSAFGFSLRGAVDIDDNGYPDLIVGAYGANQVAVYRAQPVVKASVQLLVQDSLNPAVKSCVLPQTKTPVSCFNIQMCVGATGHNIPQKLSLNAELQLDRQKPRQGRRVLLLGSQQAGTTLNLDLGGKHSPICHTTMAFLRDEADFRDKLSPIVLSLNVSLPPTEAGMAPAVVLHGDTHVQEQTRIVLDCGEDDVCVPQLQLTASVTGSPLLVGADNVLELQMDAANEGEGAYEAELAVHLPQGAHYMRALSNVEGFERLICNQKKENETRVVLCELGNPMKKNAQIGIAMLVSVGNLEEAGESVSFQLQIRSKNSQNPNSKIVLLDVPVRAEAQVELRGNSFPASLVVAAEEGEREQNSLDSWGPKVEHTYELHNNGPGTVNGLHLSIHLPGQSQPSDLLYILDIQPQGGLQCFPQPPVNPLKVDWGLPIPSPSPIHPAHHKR
Sequence of Integrin alpha-IIb/beta-3 (P08514 891-1039 limits assumed): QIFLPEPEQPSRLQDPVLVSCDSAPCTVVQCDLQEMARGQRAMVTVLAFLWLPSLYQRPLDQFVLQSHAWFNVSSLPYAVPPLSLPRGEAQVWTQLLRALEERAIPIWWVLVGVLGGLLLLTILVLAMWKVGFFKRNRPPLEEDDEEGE

Usually clearance stands for the volume of plasma or blood freed of the substance per unit of time. Usually IC50 stands for the concentration that gives 50% inhibition. For orientation: bioavailability means the share of a dose that reaches the circulation, judged against a reference dose that is usually intravenous. The Cmax is the peak of the concentration-time curve. As a reminder, the half-life is how long it takes for the measured level to halve. In [1], `COc1cc(OC)cc(C(CC(=O)O)Cc2csc(CCCc3ccc4c(n3)NCCC4)n2)c1` (configuration not stated) returned a clearance of 7.3 mL/min/kg. The AUC/dose in the data set with Rattus norvegicus [2] and in the data set with Rattus norvegicus [4] was 2.2 µg·h/mL in each case. The Vd in data set [3] came out at 2.04 L/kg. Moreover, the values for the IC50 (on Integrin alpha-V/beta-3; at Integrin alpha-V/beta-6; in [8]) were 1.54 nM, 1740 nM and 350 nM, respectively. In [5], this compound had a bioavailability of 98%. Further, the Cmax in data set [6] amounted to 6100 ng/mL. This compound showed a half-life in data set [7] of 6.1 h.
With `COc1ccc(C(CC(=O)O)Cc2csc(CCCc3ccc4c(n3)NCCC4)n2)cn1` (configuration not stated), the clearance in [1] worked out at 12.3 mL/min/kg. Also, the AUC/dose worked out at 1.4 µg·h/mL with Rattus norvegicus [2] and 1.6 µg·h/mL in the data set with Rattus norvegicus [4]. Moreover, the Vd in data set [3] was 2.95 L/kg. In addition, the IC50 is 1.23 nM at Integrin alpha-V/beta-3 and 1320 nM on Integrin alpha-V/beta-6. Further, in data set [5], the bioavailability is greater than 100%. Further, the Cmax in data set [6] is 6600 ng/mL. This compound also had a half-life in [7] of 6.3 h.
Regarding `O=C(O)CC(Cc1nc(CCCc2ccc3c(n2)NCCC3)no1)c1ccc2c(c1)OCO2` (racemic), the clearance in data set [1] was determined as 10.9 mL/min/kg. The AUC/dose was found to be 1.6 µg·h/mL in the data set on Rattus norvegicus [2] and 1.5 µg·h/mL with Rattus norvegicus [4]. Also, in data set [3], the Vd came to 0.733 L/kg. This compound also yielded a bioavailability in data set [5] of 95%. This compound yielded a Cmax in data set [6] of 12000 ng/mL. The same compound showed a half-life in [7] of 1.4 h.
In turn, `O=C(O)CC(Cc1csc(CCCc2ccc3c(n2)NCCC3)n1)c1cnc(C2CC2)s1` (configuration not stated) gave a clearance in [1] of 6.8 mL/min/kg. For the same compound, the AUC/dose with Rattus norvegicus [2] came to 2.4 µg·h/mL; in the data set with Rattus norvegicus [4] it was 2.5 µg·h/mL. For the same compound, the Vd in data set [3] worked out at 1.02 L/kg. The IC50 turned out to be 1.22 nM at Integrin alpha-V/beta-3 and 313 nM on Integrin alpha-V/beta-6. Besides, the bioavailability in data set [5] was greater than 100%. For the same compound, the Cmax in [6] stood at 22000 ng/mL. This compound showed a half-life in [7] of 3.4 h.
`Cc1ccc(C(CC(=O)O)Cc2csc(CCCc3ccc4c(n3)NCCC4)n2)cc1` (configuration not stated): the IC50 on Integrin alpha-V/beta-3 is 11.1 nM; on Integrin alpha-V/beta-6, 5060 nM; in data set [8], 2000 nM.
The matching figures for `O=C(O)CC(Cc1csc(CCCc2ccc3c(n2)NCCC3)n1)c1cnc(-c2ccccc2)s1` (configuration not stated): 1.77 nM, 2670 nM and 252 nM.
Consider `COc1ccc(C(CC(=O)O)Cc2csc(CCCCNc3cc(N4CCSCC4)ccn3)n2)cn1` (configuration not stated), for which, on Integrin alpha-V/beta-3, the IC50 stood at 3.73 nM.
In data set [1], `COCc1ncc(C(CC(=O)O)Cc2csc(CCCc3ccc4c(n3)NCCC4)n2)s1` (configuration not stated) had a clearance of 8.7 mL/min/kg. Further, the AUC/dose is 1.9 µg·h/mL with Rattus norvegicus [2] and 1.7 µg·h/mL in the data set with Rattus norvegicus [4]. Moreover, the Vd in data set [3] turned out to be 2.68 L/kg. Moreover, the figures for the IC50 on Integrin alpha-V/beta-3 and on Integrin alpha-V/beta-6 were 1.2 nM and 841 nM, respectively. In [5], this compound had a bioavailability of 90%. This compound had a Cmax in data set [6] of 3000 ng/mL. Also, the half-life in data set [7] is 7.1 h.
In the case of `COc1ccc(C(CC(=O)O)Cc2csc(CCCCNc3cc(N4CCOCC4)ccn3)n2)cn1` (configuration not stated), the IC50 on Integrin alpha-V/beta-3 was determined as 3.54 nM.
Consider `COc1ccc(C(CC(=O)O)Cc2csc(CCCc3ccc4c(n3)NCCC4)n2)cc1F` (configuration not stated), for which, in data set [1], the clearance was 9 mL/min/kg. Moreover, the AUC/dose with Rattus norvegicus [2] was determined as 1.9 µg·h/mL; with Rattus norvegicus [4], 1.8 µg·h/mL. The Vd in [3] was found to be 1.29 L/kg. In addition, the IC50 at Integrin alpha-V/beta-3 was determined as 2.17 nM; on Integrin alpha-V/beta-6, 3260 nM; in data set [8], 405 nM. Moreover, the bioavailability in data set [5] was found to be 95%. This compound came in with a Cmax in data set [6] of 9100 ng/mL. This compound showed a half-life in data set [7] of 4.3 h.
For `COc1ccc(C(CC(=O)O)Cc2csc(CCCc3ccc4c(n3)NCCN4C)n2)cn1` (configuration not stated), on Integrin alpha-V/beta-3, the IC50 turned out to be 1.24 nM.
On to `COc1ccc(C(CC(=O)O)Cc2csc(CCCCNc3cc(N4CCCC4)ccn3)n2)cn1` (configuration not stated), for which the half-inhibitory concentration (IC50) at Integrin alpha-V/beta-3 turned out to be 3 nM.
For `O=C(O)C[C@H](Cc1csc(CCCc2ccc3c(n2)NCCC3)n1)c1ccc2c(c1)OCO2`, the figures for the half-life in data set [9] and in [12] were 13 h and 11.2 h, respectively. Moreover, the bioavailability in [10] was 64%; in [11], 60%.
Consider `O=C(O)CC(Cc1csc(CCCc2ccc3c(n2)NCCC3)n1)c1ccc2c(c1)OCO2` (configuration not stated), for which, in data set [1], the clearance stood at 3.3 mL/min/kg. For the same compound, the AUC/dose in the data set with Rattus norvegicus [2] came out at 5.2 µg·h/mL; in the data set on Rattus norvegicus [4], 6.8 µg·h/mL. The Vd in [3] is 0.897 L/kg. The IC50 at Integrin alpha-V/beta-3 came out at 1.18 nM; at Integrin alpha-V/beta-6, 2390 nM; in data set [8] it was 263 nM. Moreover, in data set [5], the bioavailability is greater than 100%. The compound further showed a Cmax in data set [6] of 19600 ng/mL. The compound further showed a half-life in data set [7] of 7 h.
Consider `O=C(O)CC(Cc1csc(CCCc2ccc3c(n2)NCCC3)n1)c1cccc(F)c1` (configuration not stated), for which the IC50 on Integrin alpha-V/beta-3 came to 2.8 nM; at Integrin alpha-V/beta-6, 1310 nM; in data set [8], 559 nM.
`CN1CCNc2nc(CCCc3nc(CC(CC(=O)O)c4ccc5c(c4)OCO5)cs3)ccc21` (configuration not stated): the IC50 on Integrin alpha-V/beta-3 came to 0.61 nM.
Compound `O=C(O)C[C@H](Cc1csc(CCCCNc2cc(N3CCSCC3)ccn2)n1)c1ccc2c(c1)OCO2` showed an IC50 on Integrin alpha-V/beta-3 of 1.7 nM.
On the same count and under the same terms, then `O=C(O)C[C@H](Cc1csc(CCCCNc2cc(N3CCCC3)ccn2)n1)c1ccc2c(c1)OCO2`, with 1.26 nM.
In the case of `Cc1nc2cc(C(CC(=O)O)Cc3csc(CCCc4ccc5c(n4)NCCC5)n3)ccc2s1` (configuration not stated), the IC50 was 2.82 nM on Integrin alpha-V/beta-3, greater than 10000 nM on Integrin alpha-V/beta-6 and 95.1 nM in [8].
Turning to `O=C(O)CC(Cc1csc(CCCc2ccc3c(n2)NCCC3)n1)c1ccc(Cl)cc1` (configuration not stated), the IC50 at Integrin alpha-V/beta-3 worked out at 3.81 nM; at Integrin alpha-V/beta-6, 2440 nM; in data set [8], 636 nM.
`O=C(O)CC(Cc1csc(CCCc2ccc3c(n2)NCCC3)n1)c1cnc(-c2ccc(Cl)cc2)s1` (configuration not stated): the concentration for half-maximal inhibition (IC50) at Integrin alpha-V/beta-3 was determined as 2.09 nM; at Integrin alpha-V/beta-6 it was 4300 nM; in data set [8], 559 nM.
For `O=C(O)CC(Cc1csc(CCCc2ccc3c(n2)NCCC3)n1)c1ccc(F)c(F)c1` (configuration not stated), the figures for the IC50 (at Integrin alpha-V/beta-3; on Integrin alpha-V/beta-6; in data set [8]) were 3.49 nM, 2120 nM and 484 nM, respectively.
Compound `O=C(O)C[C@H](Cc1csc(CCCCNc2cc(N3CCOCC3)ccn2)n1)c1ccc2c(c1)OCO2` showed an IC50 at Integrin alpha-V/beta-3 of 1.56 nM.

For the origin of these results see ChEMBL document CHEMBL1149447, “Synthesis of 2,5-thiazole butanoic acids as potent and selective alpha(v)beta3 integrin receptor antagonists with improved oral pharmacokinetic properties” (Bioorg Med Chem Lett, 2006).
